# From ChEMBL document CHEMBL4145462, “Nitrogen-containing ecdysteroid derivatives vs. multi-drug resistance in cancer: Preparation and antitumor activity of oximes, oxime ethers and a lactam” (Eur J Med Chem, 2018)
# How the values were obtained:
# [1] = Synergistic cytotoxicity against mouse L5178 cells assessed as combination index at ED90 using 150:1 test compound to doxorubicin ratio after 48 hrs by MTT-based checkerboard microplate method; type: functional
# Summary of the method: (§1)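 Checkerboard microplate combinations of compound with doxorubicin at constant molar ratios. 5 × 10^4 cells/well in McCoy's 5A, 48 h at 37°C, 5% CO2. MTT added to 0.5 mg/mL final for 4 h, SDS/HCl overnight, OD read at 540 and 630 nm. Combination indices derived per ratio for 50%, 75% and 90% growth inhibition by median-effect analysis.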
# [2] = Synergistic cytotoxicity against mouse L5178 cells expressing human ABCB1 assessed as combination index at ED75 using 30:1 test compound to doxorubicin ratio after 48 hrs by MTT-based checkerboard microplate method; type: functional; summary of the method: as §1
# [3] = Synergistic cytotoxicity against mouse L5178 cells assessed as combination index at ED90 using 600:1 test compound to doxorubicin ratio after 48 hrs by MTT-based checkerboard microplate method; type: functional; summary of the method: as §1
# [4] = Synergistic cytotoxicity against mouse L5178 cells expressing human ABCB1 assessed as combination index at ED50 using 60:1 test compound to doxorubicin ratio after 48 hrs by MTT-based checkerboard microplate method; type: functional; summary of the method: as §1
# [5] = Synergistic cytotoxicity against mouse L5178 cells expressing human ABCB1 assessed as combination index at ED90 using 60:1 test compound to doxorubicin ratio after 48 hrs by MTT-based checkerboard microplate method; type: functional; summary of the method: as §1
# [6] = Synergistic cytotoxicity against mouse L5178 cells assessed as combination index at ED75 using 600:1 test compound to doxorubicin ratio after 48 hrs by MTT-based checkerboard microplate method; type: functional; summary of the method: as §1
# [7] = Synergistic cytotoxicity against mouse L5178 cells expressing human ABCB1 assessed as combination index at ED50 using 15:1 test compound to doxorubicin ratio after 48 hrs by MTT-based checkerboard microplate method; type: functional; summary of the method: as §1
# [8] = Cytotoxicity against mouse L5178 cells expressing human ABCB1 after 48 hrs by MTT assay; type: functional, cell-based; settings: L5178, 48 h
# Summary of the method: (§2)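 Parental mouse lymphoma L5178 and the MDR line made by pHa MDR1/A retrovirus transfection, selected with 60 µg/L colchicine. Grown in McCoy's 5A with horse serum at 37°C, 5% CO2. 5 x 10^4 cells/well, serial compound dilutions, 48 h. MTT added to 0.5 mg/mL final for 4 h, then 10% SDS in 0.01 M HCl overnight, OD read at 540 and 630 nm. IC50 taken as median cytotoxic activity (Dm) from control lanes of checkerboard plates, n=2.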
# MDA-MB-231 = assay: Antiproliferative activity against human MDA-MB-231 cells after 72 hrs by MTT assay; type: functional, cell-based; settings: MDA-MB-231, 72 h
# Summary of the method: (§3)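 Cells grown in MEM with 10% FCS, 1% non-essential amino acids and 1% penicillin-streptomycin. Seeded at 5000 cells/well, exposed to 0.1–30.0 µM compound for 72 h. MTT (5 mg/ml solution) was then added for 4 h, formazan dissolved in DMSO, and absorbance read at 545 nm. Cisplatin served as positive control. IC50 came from sigmoidal dose–response fits (log inhibitor vs normalized response, variable slope).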
# HeLa = assay: Antiproliferative activity against human HeLa cells after 72 hrs by MTT assay; type: functional, cell-based; summary of the method: as §3
# [9] = Synergistic cytotoxicity against mouse L5178 cells expressing human ABCB1 assessed as combination index at ED75 using 15:1 test compound to doxorubicin ratio after 48 hrs by MTT-based checkerboard microplate method; type: functional; summary of the method: as §1
# [10] = Synergistic cytotoxicity against mouse L5178 cells assessed as combination index at ED75 using 37.5:1 test compound to doxorubicin ratio after 48 hrs by MTT-based checkerboard microplate method; type: functional; summary of the method: as §1
# [11] = Synergistic cytotoxicity against mouse L5178 cells expressing human ABCB1 assessed as combination index at ED50 using 7.5:1 test compound to doxorubicin ratio after 48 hrs by MTT-based checkerboard microplate method; type: functional; summary of the method: as §1
# [12] = Synergistic cytotoxicity against mouse L5178 cells expressing human ABCB1 assessed as combination index at ED90 using 7.5:1 test compound to doxorubicin ratio after 48 hrs by MTT-based checkerboard microplate method; type: functional; summary of the method: as §1
# [13] = Synergistic cytotoxicity against mouse L5178 cells expressing human ABCB1 assessed as combination index at ED90 using 15:1 test compound to doxorubicin ratio after 48 hrs by MTT-based checkerboard microplate method; type: functional; summary of the method: as §1
# [14] = Synergistic cytotoxicity against mouse L5178 cells expressing human ABCB1 assessed as combination index at ED50 using 3.75:1 test compound to doxorubicin ratio after 48 hrs by MTT-based checkerboard microplate method; type: functional; summary of the method: as §1
# [15] = Synergistic cytotoxicity against mouse L5178 cells expressing human ABCB1 assessed as combination index at ED75 using 3.75:1 test compound to doxorubicin ratio after 48 hrs by MTT-based checkerboard microplate method; type: functional; summary of the method: as §1
# MCF7 = assay: Antiproliferative activity against human MCF7 cells after 72 hrs by MTT assay; type: functional, cell-based; settings: MCF7, 72 h; summary of the method: as §3
# [16] = Synergistic cytotoxicity against mouse L5178 cells expressing human ABCB1 assessed as combination index at ED90 using 30:1 test compound to doxorubicin ratio after 48 hrs by MTT-based checkerboard microplate method; type: functional; summary of the method: as §1
# ABCB1 (P-glycoprotein) = ABCB1 (P-glycoprotein) (Homo sapiens, UniProt P08183); assay: Inhibition of human ABCB1 expressed in mouse L5178 cells assessed as increase in rhodamine-123 accumulation at 20 uM after 10 mins by flow cytometric analysis relative to control; type: cell-based; settings: mouse L5178 cells expressing human ABCB1, probe rhodamine-123
# ABCB1 (P-glycoprotein), sequence (P08183 whole entry): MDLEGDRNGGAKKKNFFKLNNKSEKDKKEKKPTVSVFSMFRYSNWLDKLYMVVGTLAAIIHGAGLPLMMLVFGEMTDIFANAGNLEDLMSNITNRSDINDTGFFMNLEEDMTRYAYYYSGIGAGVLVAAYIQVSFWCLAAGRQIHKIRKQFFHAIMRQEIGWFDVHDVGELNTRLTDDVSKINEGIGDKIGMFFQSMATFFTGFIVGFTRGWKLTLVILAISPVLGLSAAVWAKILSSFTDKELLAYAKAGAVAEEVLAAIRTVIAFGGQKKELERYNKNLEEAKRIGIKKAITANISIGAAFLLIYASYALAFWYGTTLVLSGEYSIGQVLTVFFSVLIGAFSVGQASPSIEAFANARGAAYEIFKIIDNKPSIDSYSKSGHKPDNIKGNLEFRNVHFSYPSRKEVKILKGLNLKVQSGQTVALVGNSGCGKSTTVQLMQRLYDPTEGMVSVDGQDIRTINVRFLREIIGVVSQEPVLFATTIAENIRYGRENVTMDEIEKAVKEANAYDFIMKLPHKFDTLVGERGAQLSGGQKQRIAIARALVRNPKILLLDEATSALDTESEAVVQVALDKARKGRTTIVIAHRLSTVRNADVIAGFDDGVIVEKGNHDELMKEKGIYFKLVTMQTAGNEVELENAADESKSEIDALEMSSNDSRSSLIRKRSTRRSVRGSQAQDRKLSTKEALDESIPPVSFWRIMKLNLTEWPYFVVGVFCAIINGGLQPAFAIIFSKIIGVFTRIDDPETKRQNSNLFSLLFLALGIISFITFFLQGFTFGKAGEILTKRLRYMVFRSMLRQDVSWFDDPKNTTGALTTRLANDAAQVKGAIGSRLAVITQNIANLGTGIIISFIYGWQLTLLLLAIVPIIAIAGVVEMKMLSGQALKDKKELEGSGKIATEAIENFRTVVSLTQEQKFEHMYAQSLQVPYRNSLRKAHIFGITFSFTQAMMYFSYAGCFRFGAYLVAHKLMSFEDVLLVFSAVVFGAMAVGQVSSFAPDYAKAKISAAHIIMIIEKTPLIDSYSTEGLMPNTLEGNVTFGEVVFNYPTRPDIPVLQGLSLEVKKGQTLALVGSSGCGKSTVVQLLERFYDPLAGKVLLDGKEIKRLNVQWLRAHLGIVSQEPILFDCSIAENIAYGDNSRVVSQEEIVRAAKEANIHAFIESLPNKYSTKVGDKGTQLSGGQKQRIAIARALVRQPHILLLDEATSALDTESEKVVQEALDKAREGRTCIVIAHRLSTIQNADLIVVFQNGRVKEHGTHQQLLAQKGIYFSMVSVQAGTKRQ
# Summary of the method: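 Cells at 2 × 10^6/mL were preincubated 10 min with compound. Rhodamine 123 then added to 5.2 µM final, 20 min at 37 °C. Cells washed twice in PBS, resuspended and read by flow cytometry. Percent inhibition was scaled between MDR-cell accumulation (0%) and parental L5178 accumulation (100%). Controls: 100 nM tariquidar (positive) and 2% DMSO (negative).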
# [17] = Synergistic cytotoxicity against mouse L5178 cells assessed as combination index at ED75 using 75:1 test compound to doxorubicin ratio after 48 hrs by MTT-based checkerboard microplate method; type: functional; summary of the method: as §1
# [18] = Synergistic cytotoxicity against mouse L5178 cells assessed as combination index at ED50 using 75:1 test compound to doxorubicin ratio after 48 hrs by MTT-based checkerboard microplate method; type: functional; summary of the method: as §1
# [19] = Synergistic cytotoxicity against mouse L5178 cells assessed as combination index at ED50 using 37.5:1 test compound to doxorubicin ratio after 48 hrs by MTT-based checkerboard microplate method; type: functional; summary of the method: as §1
# [20] = Cytotoxicity against mouse L5178 cells after 48 hrs by MTT assay; type: functional, cell-based; settings: L5178, 48 h; summary of the method: as §2
# [21] = Synergistic cytotoxicity against mouse L5178 cells assessed as combination index at ED90 using 75:1 test compound to doxorubicin ratio after 48 hrs by MTT-based checkerboard microplate method; type: functional; summary of the method: as §1
# [22] = Synergistic cytotoxicity against mouse L5178 cells assessed as combination index at ED50 using 600:1 test compound to doxorubicin ratio after 48 hrs by MTT-based checkerboard microplate method; type: functional; summary of the method: as §1
# [23] = Synergistic cytotoxicity against mouse L5178 cells expressing human ABCB1 assessed as combination index at ED50 using 30:1 test compound to doxorubicin ratio after 48 hrs by MTT-based checkerboard microplate method; type: functional; summary of the method: as §1
# [24] = Synergistic cytotoxicity against mouse L5178 cells expressing human ABCB1 assessed as combination index at ED90 using 3.75:1 test compound to doxorubicin ratio after 48 hrs by MTT-based checkerboard microplate method; type: functional; summary of the method: as §1
IC50 (MDA-MB-231) [µM],IC50 (HeLa) [µM],IC50 (MCF7) [µM],"inhibition at 10 min, 20 µM (ABCB1 (P-glycoprotein)) [%]",SMILES,CI [1],CI [2],CI [3],CI [4],CI [5],CI [6],CI [7],IC50 [8] [µM],CI [9],CI [10],CI [11],CI [12],CI [13],CI [14],CI [15],CI [16],further results
29.4,> 30,24.2,103,C=CCO/N=C1/C=C2C3=CC[C@H]([C@@]4(C)OC(C)(C)O[C@@H]4CCC(C)(C)O)[C@@]3(C)CC[C@@H]2[C@@]2(C)C[C@@H]3OC(C)(C)O[C@@H]3C[C@@H]12,0.8,0.32,1.12,0.41,0.39,0.99,0.5,52.7,0.22,0.47,0.22,0.15,0.22,0.25,0.15,0.34,CI [17]: 0.5; CI [18]: 0.58; CI [19]: 0.46; IC50 [20]: 55.3 µM; CI [21]: 0.44; CI [22]: 0.88; CI [23]: 0.32; CI [24]: 0.11
26,15.4,18,106,CO/N=C1/C=C2C3=CC[C@H]([C@@]4(C)OC(C)(C)O[C@@H]4CCC(C)(C)O)[C@@]3(C)CC[C@@H]2[C@@]2(C)C[C@@H]3OC(C)(C)O[C@@H]3C[C@@H]12,0.64,0.22,1.3,0.33,0.36,1.2,0.75,53.1,0.17,0.47,0.17,0.15,0.16,0.2,0.17,0.24,CI [17]: 0.5; CI [18]: 0.69; CI [19]: 0.77; IC50 [20]: 46 µM; CI [21]: 0.39; CI [22]: 1.14; CI [23]: 0.21; CI [24]: 0.14

SMILES,IC50 (MDA-MB-231) [µM],IC50 (HeLa) [µM],IC50 (MCF7) [µM],"inhibition at 10 min, 20 µM (ABCB1 (P-glycoprotein)) [%]",CI [1],CI [2],CI [3],CI [4],CI [5],CI [6],CI [7],IC50 [8] [µM],CI [9],CI [10],CI [11],CI [12],CI [13],CI [14],CI [15],CI [16],further results
CC(C)(O)CC[C@H]1OC(C)(C)O[C@]1(C)[C@H]1CC=C2C3=C/C(=N\OC(C)(C)C)[C@@H]4C[C@H]5OC(C)(C)O[C@H]5C[C@]4(C)[C@H]3CC[C@@]21C,16.9,26.1,19.3,94,0.84,0.38,0.98,0.51,0.64,0.89,0.89,65.4,0.27,0.85,0.27,0.23,0.28,0.31,0.26,0.41,CI [17]: 1.03; CI [18]: 1.31; CI [19]: 1.16; IC50 [20]: 63.8 µM; CI [21]: 0.83; CI [22]: 0.83; CI [23]: 0.36; CI [24]: 0.24
